Assay results from ChEMBL document CHEMBL2086249, “Use of small-molecule crystal structures to address solubility in a novel series of G protein coupled receptor 119 agonists: optimization of a lead and in vivo evaluation” (J Med Chem, 2012).

What was measured:
[1] = physchem; details: pH 7.4
[2] = AUC (0 to 24 hrs) in Beagle dog at 5 mg/kg; type: ADME, organism-based, Canis lupus familiaris; parameters: time < 24 hr, dose 5 mg/kg; details: plasma
[3] = Drug excretion in bile-duct cannulated Han Wistar rat bile; type: ADME; details: in vivo
[4] = AUC (0 to 24 hrs) in Beagle dog at 50 mg/kg; type: ADME, organism-based, Canis lupus familiaris; parameters: time < 24 hr, dose 50 mg/kg; details: plasma
[5] = Half life in C57BL6 mouse at 2 mg/kg, iv; type: ADME, organism-based; parameters: dose 2 mg/kg, route intravenous; details: in vivo
Outline: (§1)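 Single-dose PK in C57BL6 mice, Han Wistar rats and beagle dogs. Intravenous 2 mg/kg in 5% DMSO/95% (hydroxypropyl)-β-cyclodextrin. Oral dosing as a suspension in aqueous 0.1% (w/v) pluronic F127, at 5 mg/kg for mouse and rat and 13 mg/kg for dog. Dose volume 5 mL/kg for rodents and 2 mL/kg for dog.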

[6] = Cmax in Han Wistar rat at 5 mg/kg; type: ADME, organism-based; parameters: dose 5 mg/kg; details: in vivo
[7] = Hydrolytic stability of the compound at pH 1 to 10; type: physicochemical; details: buffer
[8] = Cmax in C57BL6 mouse at 30 mg/kg; type: ADME, organism-based; parameters: dose 30 mg/kg; details: in vivo
[9] = Intrinsic clearance in rat hepatocytes assessed per million cells; type: ADME, cell-based, Hepatocyte; details: read-out: CLH
[10] = Apparent permeability across apical to basolateral side of human Caco2 cells at 10 uM; type: ADME, cell-based; details: Caco-2
[11] = Volume of distribution at steady state in Han Wistar rat at 2 mg/kg, iv and 5 mg/kg, po; type: ADME, organism-based; details: in vivo, read-out: Vdss
Outline: (§2)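 IV dose 2 mg/kg in 5% DMSO/95% (hydroxypropyl)-β-cyclodextrin; oral dose given as suspension in aqueous 0.1% pluronic F127, 5 mg/kg for mouse and rat, 13 mg/kg for dog. Dose volumes 5 mL/kg (mouse, rat) and 2 mL/kg (dog). Animals were C57BL6 mice, Han Wistar rats and beagle dogs.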

[12] = AUC (0 to 6 hrs) in C57BL6 mouse at 30 mg/kg; type: ADME, organism-based; parameters: time < 6 hr, dose 30 mg/kg; details: plasma
[13] = Intrinsic clearance in mouse hepatocytes assessed per million cells; type: ADME, cell-based, Hepatocyte; details: read-out: CLH
[14] = Oral bioavailability in C57BL6 mouse at 5 mg/kg; type: ADME, organism-based; details: in vivo
Outline: as §2

[15] = Volume of distribution at steady state in Beagle dog at 2 mg/kg, iv and 13 mg/kg, po; type: ADME, organism-based, Canis lupus familiaris; details: in vivo, read-out: Vdss
Outline: as §2

[16] = Cmax in Han Wistar rat at 100 mg/kg; type: ADME, organism-based; parameters: dose 100 mg/kg; details: in vivo
[17] = Cmax in C57BL6 mouse at 5 mg/kg; type: ADME, organism-based; parameters: dose 5 mg/kg; details: in vivo
[18] = Cmax in Beagle dog at 5 mg/kg; type: ADME, organism-based, Canis lupus familiaris; parameters: dose 5 mg/kg; details: in vivo
[19] = Cmax in C57BL6 mouse at 100 mg/kg; type: ADME, organism-based; parameters: dose 100 mg/kg; details: in vivo
[20] = AUC (0 to 12 hrs) in C57BL6 mouse at 100 mg/kg; type: ADME, organism-based; parameters: time < 12 hr, dose 100 mg/kg; details: plasma
[21] = AUC (0 to 24 hrs) in Beagle dog at 1 mg/kg; type: ADME, organism-based, Canis lupus familiaris; parameters: time < 24 hr, dose 1 mg/kg; details: plasma
[22] = Half life in Beagle dog at 2 mg/kg, iv; type: ADME, organism-based, Canis lupus familiaris; parameters: dose 2 mg/kg, route intravenous; details: in vivo
Outline: as §1

[23] = Plasma clearance in Han Wistar rat at 2 mg/kg, iv and 5 mg/kg, po; type: ADME, organism-based
Outline: as §2

[24] = Oral bioavailability in Beagle dog at 13 mg/kg; type: ADME, organism-based, Canis lupus familiaris; details: in vivo
Outline: as §1

[25] = Intrinsic clearance in dog hepatocytes assessed per million cells; type: ADME, cell-based, Canis lupus familiaris, Hepatocyte; details: read-out: CLH
[26] = AUC (0 to 24 hrs) in Han Wistar rat at 5 mg/kg; type: ADME, organism-based; parameters: time < 24 hr, dose 5 mg/kg; details: plasma
[27] = Volume of distribution at steady state in C57BL6 mouse at 2 mg/kg, iv and 5 mg/kg, po; type: ADME, organism-based; details: in vivo, read-out: Vdss
Outline: as §2

[28] = Half life in Beagle dog at 13 mg/kg, po; type: ADME, organism-based, Canis lupus familiaris; parameters: dose 13 mg/kg, route oral; details: in vivo
Outline: as §1

[29] = Half life in Han Wistar rat at 5 mg/kg, po; type: ADME, organism-based; parameters: dose 5 mg/kg, route oral; details: in vivo
Outline: as §1

[30] = AUC (0 to 24 hrs) in Han Wistar rat at 100 mg/kg; type: ADME, organism-based; parameters: time < 24 hr, dose 100 mg/kg; details: plasma
[31] = Half life in Han Wistar rat at 2 mg/kg, iv; type: ADME, organism-based; parameters: dose 2 mg/kg, route intravenous; details: in vivo
Outline: as §1

[32] = Cmax in Beagle dog at 50 mg/kg; type: ADME, organism-based, Canis lupus familiaris; parameters: dose 50 mg/kg; details: in vivo
[33] = Cmax in Beagle dog at 10 mg/kg; type: ADME, organism-based, Canis lupus familiaris; parameters: dose 10 mg/kg; details: in vivo
[34] = Oral bioavailability in Han Wistar rat at 5 mg/kg; type: ADME, organism-based; details: in vivo
Outline: as §2

[35] = Plasma clearance in Beagle dog at 2 mg/kg, iv and […] mg/kg, po; type: ADME, organism-based, Canis lupus familiaris
[36] = Drug excretion in bile-duct cannulated Han Wistar rat urine; type: ADME; details: in vivo
[37] = Plasma clearance in C57BL6 mouse at 2 mg/kg, iv and 5 mg/kg, po; type: ADME, organism-based
Outline: as §2

[38] = Half life in C57BL6 mouse at 5 mg/kg, po; type: ADME, organism-based; parameters: dose 5 mg/kg, route oral; details: in vivo
Outline: as §1

[39] = AUC (0 to 12 hrs) in C57BL6 mouse at 5 mg/kg; type: ADME, organism-based; parameters: time < 12 hr, dose 5 mg/kg; details: plasma
[40] = Cmax in Beagle dog at 1 mg/kg; type: ADME, organism-based, Canis lupus familiaris; parameters: dose 1 mg/kg; details: in vivo
[41] = AUC (0 to 24 hrs) in Beagle dog at 10 mg/kg; type: ADME, organism-based, Canis lupus familiaris; parameters: time < 24 hr, dose 10 mg/kg; details: plasma
[42] = Intrinsic clearance in human liver microsomes; type: ADME, Microsome; details: read-out: CLH

## Cc1cnccc1COc1cnc(N2CCN(C(=O)OC(C)(C)C)CC2)nc1
[1]; octanol/water
  logD: 3.8

## C[C@@H]1CN(C(=O)OC(C)(C)C)CCN1c1ncc(OCc2ccc(C#N)cc2)cn1
[1]; octanol/phosphate buffer
  logD: > 3.6

## C[C@@H]1CN(C(=O)OCC(F)(F)F)CCN1c1ncc(OCc2ccncc2C#N)cn1
[1]; octanol/phosphate buffer
  logD: 3

## C[C@@H]1CN(C(=O)OC(C)(C)C)CCN1c1ncc(OCc2ccc(S(C)(=O)=O)cc2)cn1
[1]; octanol/phosphate buffer
  logD: 3.5

## C[C@@H]1CN(c2ncc(OCc3ccc(S(C)(=O)=O)cc3)cn2)[C@@H](C)CN1C(=O)OC(C)(C)C
[1]; octanol/phosphate buffer
  logD: > 3.7

## C[C@@H]1CN(C(=O)OC(C)(C)C)CCN1c1ncc(OCc2ccc(S(C)(=O)=O)cc2C#N)cn1
[1]; octanol/phosphate buffer
  logD: 3.3

## C[C@@H]1CN(C(=O)OC(C)(C)C)CCN1c1ncc(OCc2ccc(S(=O)(=O)N(C)C)cc2)cn1
[1]; octanol/phosphate buffer
  logD: > 4.3

## Cc1cnccc1COc1cnc(N2CCN(C(=O)OC(C)(C)C)C[C@H]2C)nc1
[1]; octanol/phosphate buffer
  logD: 3.8

## CC(C)(C)OC(=O)N1CCN(c2ncc(OCc3ccncc3F)cn2)CC1
[1]; octanol/phosphate buffer
  logD: 3.6

## CC(C)(C)OC(=O)N1CCN(c2ncc(OCc3ccc(S(C)(=O)=O)cc3)nn2)CC1
[1]; octanol/phosphate buffer
  logD: 2.9

## CC(C)c1nc(N2CCN(c3ncc(OCc4ccncc4C#N)cn3)[C@H](C)C2)no1
[2]
  AUC(0-t) at 24 h: 14 µM·h
[1]; octanol/phosphate buffer
  logD: 3.3
[3]
  Drug excretion: Active
[4]
  AUC(0-t) at 24 h: 119 µM·h
[5]
  half-life: 1 h
[6]
  Cmax: 700 nM
[7]
  Stability: Stable
[8]
  Cmax: 3500 nM
[9]
  hepatocyte CLint: 29 µL/min/1e6 cells
[10]
  Papp A→B at 10 µM: 85 ×10⁻⁶ cm/s
[11]
  Vd: 5.1 L/kg
[12]
  AUC(0-t) at 6 h: 6.4 µM·h
[13]
  hepatocyte CLint: 67 µL/min/1e6 cells
[14]
  bioavailability: 22%
[15]
  Vd: 4.1 L/kg
[16]
  Cmax: 6300 nM
[17]
  Cmax: 400 nM
[18]
  Cmax: 2500 nM
[19]
  Cmax: 14000 nM
[20]
  AUC(0-t) at 12 h: 42 µM·h
[21]
  AUC(0-t) at 24 h: 4 µM·h
[22]
  half-life: 11 h
[23]
  clearance: 28 mL/min/kg
[24]
  bioavailability: 24%
[25]
  hepatocyte CLint: 5.6 µL/min/1e6 cells
[26]
  AUC(0-t) at 24 h: 2.7 µM·h
[27]
  Vd: 2.4 L/kg
[28]
  half-life: 5 h
[29]
  half-life: 6 h
[30]
  AUC(0-t) at 24 h: 97 µM·h
[31]
  half-life: 3 h
[32]
  Cmax: 10000 nM
[33]
  Cmax: 1300 nM
[34]
  bioavailability: 29%
[35]
  clearance: 3.6 mL/min/kg
[36]
  Drug excretion: Active
[37]
  clearance: 49 mL/min/kg
[38]
  half-life: 1 h
[39]
  AUC(0-t) at 12 h: 0.7 µM·h
[40]
  Cmax: 600 nM
[41]
  AUC(0-t) at 24 h: 11 µM·h

## C[C@@H]1CN(c2noc(C3CC3)n2)CCN1c1ncc(OCc2ccncc2C#N)cn1
[1]; octanol/phosphate buffer
  logD: 3.1

## CC(C)(C)OC(=O)N1CCN(c2cnc(OCc3ccc(S(C)(=O)=O)cc3)cn2)CC1
[1]; octanol/water
  logD: 3.4

## CC(C)(C)OC(=O)N1CCN(c2ccc(OCc3ccc(S(C)(=O)=O)cc3)nn2)CC1
[1]; octanol/phosphate buffer
  logD: 2.8

## C[C@@H]1CN(C(=O)OC(C)(C)C)CCN1c1ncc(OCc2ccc(S(C)(=O)=O)cc2F)cn1
[1]; octanol/phosphate buffer
  logD: 3.7

## C[C@@H]1CN(C(=O)OC(C)(C)C)CCN1c1ncc(OCc2ccc(S(C)(=O)=O)cn2)cn1
[1]; octanol/water
  logD: 3

## CC(C)(C)OC(=O)N1CCN(c2ncc(OCc3ccc(S(C)(=O)=O)cc3)cn2)CC1
[1]; octanol/phosphate buffer
  logD: 3.2
[42]
  microsomal CLint: 47 µL/min/mg

## C[C@@H]1CN(c2noc(C(F)F)n2)CCN1c1ncc(OCc2ccncc2C#N)cn1
[1]; octanol/water
  logD: 2.9

## COc1cnccc1COc1cnc(N2CCN(C(=O)OC(C)(C)C)CC2)nc1
[1]; octanol/phosphate buffer
  logD: 3.8
